Experimental data reported in PMC3910017 (CPT: Pharmacometrics & Systems Pharmacology, 2014).
Where “and” joins values, the source holds several entries; their conditions need not be identical. Equal entries are not always repeated. Where two headings read alike, the source gives them in different places. Each block holds one molecule with its values, some of them ahead of it.

Columns and labels:
[1] = cited from earlier work
HDL-C [2] = conditions: similar exposure-response analysis; cited from earlier work
LDL-C [3] = conditions: cited from earlier work
[4] = assay type: in vivo, human
HDL-C [5] = assay: HDL-C percent change from baseline, exposure-response; assay type: in vivo, human; conditions: for HDL-C increase as percent of the maximal effect: from EAUC50 and estimated AUC
Method in brief: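 Dyslipidemic patients took placebo or 30, 100 or 500 mg daily for 12 weeks, or 100 mg plus simvastatin 40 mg, atorvastatin 20 mg or rosuvastatin 10 mg. HDL-C was measured by enzymatic assay at weeks 2, 4, 8 and 12. Percent change from baseline was fitted with placebo and statin terms plus a sigmoid Emax on each patient's post hoc steady-state AUC (EAUC50, Hill coefficient), with rate constant K.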

LDL-C [6] = assay: LDL-C percent change from baseline, exposure-response; assay type: in vivo, human
Method in brief: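 Arms were placebo or 30, 100 or 500 mg daily monotherapy, or 100 mg with simvastatin 40 mg, atorvastatin 20 mg or rosuvastatin 10 mg, for 12 weeks. LDL-C was measured by standard enzymatic assay at weeks 2, 4, 8 and 12. Percent change from baseline was modelled with placebo, statin and test-compound Emax terms on post hoc AUC, an interaction term, and time constant K. Covariates included baseline ApoA1.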

[7] = Healthy subject studies of evacetrapib; assay type: in vivo, human; conditions: 30-mg single dose, healthy subjects; data not shown
Protein binding = assay type: in vitro ADME; conditions: separate studies
Metabolism = conditions: separate studies
HDL-C [8] = conditions: dyslipidemic patients, alone or with statins; cited from earlier work
LDL-C [9] = conditions: dyslipidemic patients, alone or with statins; cited from earlier work
[10] = ref J.G. Suico et al., unpublished data, cited from earlier work
[11] = cited from earlier work; remark: listed apart in the source
[12] = patients in the ILLUMINATE study; cited from earlier work
[13] = phase III formulation of anacetrapib
[14] = week 16–18, 4–6 weeks after last dose, monotherapy groups

Structure (SMILES): COc1cc(F)c(C(C)C)cc1-c1ccc(C(F)(F)F)cc1CN1C(=O)O[C@H](c2cc(C(F)(F)F)cc(C(F)(F)F)c2)[C@@H]1C [anacetrapib]
Increase of exposure with dose [1]: Less than dose-proportional | AUC with high-fat meal vs fasted state [1, 13]: 7.5 fold | AUC with low-fat meal vs fasted state [1, 13]: 2.2 fold | Maximal effect on HDL-C (HDL-C [2]): 176% | LDL-C reduction in combination with atorvastatin, kind of interaction (LDL-C [3]): pharmacologically independent | Theoretical maximal LDL-C reduction (LDL-C [3]; similar LDL-C model): 80%

Increase of exposure with dose ([4]; 30–500 mg, dyslipidemic patients): less than dose-proportional | Model-predicted population CL/F lower at CGCL 50 ml/minute than at 100 ml/minute ([4]; CGCL 50 vs 100 ml/minute): 10% | Effect of dose on CL/F (covariate coefficient) ([4]; CL/F = 15.3 * (1+0.00105 * DOSE) * (1+0.00198 * (CGCL − 91.28)), DOSE in mg): 0.00105 (21.6%, 0.000726–0.00144) | CL/F, estimated population value ([4]; dose 30 mg): 13.1 L/h | CL/F, estimated population value ([4]; dose 100 mg): 17.0 L/h | CL/F, estimated population value ([4]; dose 500 mg): 25.4 L/h | Oral clearance (CL/F), population estimate (%SEE, 95% CI) ([4]; final population PK model): 15.3 (4.57%, 14.3–16.5) l/hour | Peripheral volume of distribution (V3/F), population estimate (%SEE, 95% CI) ([4]; final population PK model): 827 (18%, 600.7–1,071) l | Rate of absorption (Ka) ([4]; final population PK model, value fixed, not estimated): 0.3 hour^-1 and 0.3 (fixed) hour^-1 | Vd/F ([4]; human, plasma, oral): 228 L | AUC0–∞ increased after a high-fat meal relative to low-fat meal [7]: 41% | AUC0–∞ reduced in the fasted state relative to low-fat meal [7]: 38% | Protein bound (Protein binding): > 99%
Structure (SMILES): Cc1cc(C)c2c(c1)[C@@H](N(Cc1cc(C(F)(F)F)cc(C(F)(F)F)c1)c1nnn(C)n1)CCCN2C[C@H]1CC[C@H](C(=O)O)CC1 [evacetrapib]
HDL-C increase as percent of the maximal effect (HDL-C [5]; 30 mg dose): ~ 30 % of the maximal effect | HDL-C increase as percent of the maximal effect (HDL-C [5]; 100 mg dose): ~50 % of the maximal effect | HDL-C increase as percent of the maximal effect (HDL-C [5]; 500 mg dose): ~80 % of the maximal effect | Time course constant (K) of HDL-C response, population estimate (%SEE, 95% CI) (HDL-C [5]; final HDL-C model): 0.00684 (7.43%, 0.00604–0.00791) hour^−1 | AUC that produced half of maximum effect (EAUC50), HDL-C, population estimate (%SEE, 95% CI) (HDL-C [5]; final HDL-C model, at median baseline HDL 52.2 mg/dl): 5,380 (1.54%, 3,930–7,270) h·ng/ml | Maximum effect (Emax) on HDL-C, population estimate (%SEE, 95% CI) (HDL-C [5]; theoretical maximum at steady state, final HDL-C model): 177 (6.55%, 153–207) % change from baseline | HDL-C at follow-up visit after discontinuation (HDL-C [5]; [14]): returned to levels similar to those of the placebo group | LDL-C response of evacetrapib and the statins, kind of interaction (LDL-C [6]; coadministered with atorvastatin, simvastatin or rosuvastatin): pharmacologically independent | AUC that produced half of maximum effect (EAUC50), LDL-C, population estimate (%SEE, 95% CI) (LDL-C [6]; final LDL-C model): 4,230 (3.23%, 2,450 to 7,010) h·ng/ml | Theoretical maximal mean LDL-C decrease (reduction) relative to baseline (LDL-C [6]; final LDL-C model, printed as a reduction): 44.1% | LDL-C at follow-up visit after discontinuation (LDL-C [6]; [14]): returned to levels similar to those of the placebo group | Metabolism (Metabolism): metabolized primarily by oxidative pathways | Observed HDL-C increase (HDL-C [8]): up to 129% | Observed LDL-C decrease (LDL-C [9]): up to 36% | Half-life ([10]; healthy subject studies): ~40 h | Increase of exposure with dose ([10]; healthy subjects, 10–600 mg dose range): less than dose-proportional | Safety and tolerability ([11]; administered alone or in combination with statins): safe and well tolerated | Changes in mineralocorticoid levels or increases in systolic or diastolic blood pressure ([11]; dyslipidemic patients): did not cause any significant changes

Structure (SMILES): CCOC(=O)N1c2ccc(C(F)(F)F)cc2[C@@H](N(Cc2cc(C(F)(F)F)cc(C(F)(F)F)c2)C(=O)OC)C[C@H]1CC [torcetrapib]
Adverse cardiovascular events [12]: increased adverse cardiovascular events
